Experimental data from ChEMBL document CHEMBL4251567 (Eur J Med Chem, 2018).

Legend:
Histone deacetylase = assay: Inhibition of HDAC in human HeLa-S3 cell lysates preincubated for 15 mins followed by HDAC-Glo substrate addition measured after 35 mins by fluorimetric method; assay type: protein assay
[1] = molecular target: T1, Histone deacetylase (Homo sapiens) (UniProt Q13547+O15379+Q9UBN7+Q92769+Q9UQL6+Q8WUI4+Q9BY41+Q96DB2+P56524+Q9UKV0+Q969S8); assay: Inhibition of HDAC in human HeLa-S3 cell lysates assessed as residual activity at 2 x 10^-4 M preincubated for 15 mins followed by HDAC-Glo substrate addition measured after 35 mins by fluorimetric method relative to control; assay type: protein assay
Summary of the method: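 Lysate (1 μg total protein) in HDAC-Glo buffer was preincubated with inhibitor in DMSO for 15 min at room temperature. HDAC-Glo substrate/developer reagent was added and luminescence read after 35 min. Concentrations are final. Signal corrected for a no-lysate blank; % of DMSO control.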

[2] = molecular target: T1, Histone deacetylase (Homo sapiens); assay: Inhibition of HDAC in human HeLa-S3 cell lysates assessed as residual activity at 1 x 10^-4 M preincubated for 15 mins followed by HDAC-Glo substrate addition measured after 35 mins by […] relative to control; assay type: protein assay
[3] = molecular target: T1, Histone deacetylase (Homo sapiens); assay: Inhibition of HDAC in human HeLa-S3 cell lysates assessed as residual activity at 2.5 x 10^-5 M preincubated for 15 mins followed by HDAC-Glo substrate addition measured after 35 mins by […] relative to control; assay type: protein assay
[4] = molecular target: T1, Histone deacetylase (Homo sapiens); assay: Inhibition of HDAC in human HeLa-S3 cell lysates assessed as residual activity at 1.25 x 10^-5 M preincubated for 15 mins followed by HDAC-Glo substrate addition measured after 35 mins by […] relative to control; assay type: protein assay
[5] = molecular target: T2, Histone deacetylase 8 (Homo sapiens) (UniProt Q9BY41); assay: Inhibition of human recombinant full-length C-terminal His-tagged HDAC8 expressed in baculovirus infected Sf9 insect cell assessed as remaining activity at 4 x 10^-7 M preincubated for 15 mins followed by HDAC-Glo substrate addition measured after 30 mins by fluorimetric method rel;ative to control
T2 sequence (whole entry): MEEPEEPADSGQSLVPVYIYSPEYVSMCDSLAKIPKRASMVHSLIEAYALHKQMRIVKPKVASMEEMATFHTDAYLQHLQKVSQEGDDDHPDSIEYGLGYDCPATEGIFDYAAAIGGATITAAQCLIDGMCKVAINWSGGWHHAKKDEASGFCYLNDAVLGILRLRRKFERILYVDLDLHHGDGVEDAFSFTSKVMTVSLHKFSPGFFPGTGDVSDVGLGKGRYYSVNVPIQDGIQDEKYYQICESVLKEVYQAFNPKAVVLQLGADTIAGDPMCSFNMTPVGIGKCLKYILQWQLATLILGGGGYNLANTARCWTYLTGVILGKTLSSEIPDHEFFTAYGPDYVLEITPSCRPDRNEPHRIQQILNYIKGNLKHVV
Summary of the method: (§1)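 Recombinant HDAC8 (75 ng) preincubated 15 min at RT with inhibitor in DMSO in HDAC-Glo buffer. HDAC-Glo reagent added and luminescence read 30 min later. Background taken from a reaction without enzyme; activity as % of DMSO control.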

[6] = molecular target: T2, Histone deacetylase 8 (Homo sapiens); assay: Inhibition of human recombinant full-length C-terminal His-tagged HDAC8 expressed in baculovirus infected Sf9 insect cell assessed as remaining activity at 8 x 10^-7 M preincubated for 15 mins followed by HDAC-Glo substrate addition measured after 30 mins by fluorimetric method rel;ative to control; summary of the method: as §1
[7] = molecular target: Histone deacetylase 1 (Homo sapiens) (UniProt Q13547); assay: Inhibition of HDAC1 in human HeLa-S3 cell lysates assessed as remaining activity at 4.8 x 10^-5 M preincubated for 15 mins followed by HDAC-Glo substrate addition measured after 30 to 40 mins by […] relative to control
Chain of Histone deacetylase 1 (Homo sapiens) (Q13547 whole entry): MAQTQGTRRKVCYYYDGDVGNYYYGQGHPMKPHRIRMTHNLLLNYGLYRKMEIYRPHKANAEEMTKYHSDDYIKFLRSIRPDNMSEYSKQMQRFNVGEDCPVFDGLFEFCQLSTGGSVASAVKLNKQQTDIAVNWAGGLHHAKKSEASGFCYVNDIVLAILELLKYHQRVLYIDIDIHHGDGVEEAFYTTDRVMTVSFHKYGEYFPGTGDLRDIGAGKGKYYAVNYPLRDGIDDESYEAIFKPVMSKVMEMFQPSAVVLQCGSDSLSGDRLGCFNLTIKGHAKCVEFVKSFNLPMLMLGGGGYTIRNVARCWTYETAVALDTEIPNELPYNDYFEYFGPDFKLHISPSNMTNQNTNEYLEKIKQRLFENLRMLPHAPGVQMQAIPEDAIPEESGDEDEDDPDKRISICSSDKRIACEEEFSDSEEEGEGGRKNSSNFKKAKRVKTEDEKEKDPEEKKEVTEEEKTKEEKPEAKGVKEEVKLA
Summary of the method: (§2)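 HDAC1 was captured from HeLa-S3 lysate (100 μg/mL) onto wells precoated with anti-HDAC1 antibody (10 μg/mL, carbonate buffer pH 9.4) and milk-blocked, 1 h at 4 °C, then washed. Inhibitor in DMSO was added in HDAC-Glo buffer for 15 min at room temperature. HDAC-Glo reagent was added and luminescence read after 30-40 min. Concentrations are final. No-antibody background subtracted; % of DMSO control.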

[8] = molecular target: Histone deacetylase 1 (Homo sapiens) (UniProt Q13547); assay: Inhibition of HDAC1 in human HeLa-S3 cell lysates assessed as remaining activity at 2.4 x 10^-5 M preincubated for 15 mins followed by HDAC-Glo substrate addition measured after 30 to 40 mins by […] relative to control; summary of the method: as §2
[9] = molecular target: Histone deacetylase 1 (Homo sapiens) (UniProt Q13547); assay: Inhibition of HDAC1 in human HeLa-S3 cell lysates assessed as remaining activity at 1.2 x 10^-5 M preincubated for 15 mins followed by HDAC-Glo substrate addition measured after 30 to 40 mins by […] relative to control; summary of the method: as §2
[10] = molecular target: Histone deacetylase 1 (Homo sapiens) (UniProt Q13547); assay: Inhibition of HDAC1 in human HeLa-S3 cell lysates assessed as remaining activity at 6 x 10^-6 M preincubated for 15 mins followed by HDAC-Glo substrate addition measured after 30 to 40 mins by […] relative to control; summary of the method: as §2
[11] = molecular target: Histone deacetylase 1 (Homo sapiens) (UniProt Q13547); assay: Inhibition of HDAC1 in human HeLa-S3 cell lysates assessed as remaining activity at 3 x 10^-6 M preincubated for 15 mins followed by HDAC-Glo substrate addition […] relative to control
[12] = molecular target: Histone deacetylase 2 (Homo sapiens) (UniProt Q92769); assay: Inhibition of HDAC2 in human HeLa-S3 cell lysates assessed as remaining activity at 4.8 x 10^-5 M preincubated for 15 mins followed by HDAC-Glo substrate addition measured after 30 to 40 mins by […] relative to control
Chain of Histone deacetylase 2 (Homo sapiens) (Q92769 whole entry, canonical isoform): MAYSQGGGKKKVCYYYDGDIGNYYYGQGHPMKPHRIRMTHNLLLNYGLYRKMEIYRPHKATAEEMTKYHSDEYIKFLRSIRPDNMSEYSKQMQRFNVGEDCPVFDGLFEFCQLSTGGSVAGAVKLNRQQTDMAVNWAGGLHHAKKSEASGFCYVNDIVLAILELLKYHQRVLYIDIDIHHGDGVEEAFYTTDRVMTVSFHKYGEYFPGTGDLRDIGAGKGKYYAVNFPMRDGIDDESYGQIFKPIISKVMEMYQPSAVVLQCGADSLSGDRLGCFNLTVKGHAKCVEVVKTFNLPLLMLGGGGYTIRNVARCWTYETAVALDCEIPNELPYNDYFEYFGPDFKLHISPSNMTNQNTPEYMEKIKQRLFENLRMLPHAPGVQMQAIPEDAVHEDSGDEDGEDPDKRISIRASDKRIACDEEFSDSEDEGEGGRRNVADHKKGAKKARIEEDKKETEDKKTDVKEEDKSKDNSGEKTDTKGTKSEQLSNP
Summary of the method: (§3)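 Same antibody-capture format as the other class I isoforms. HeLa-S3 lysate added at 100 μg/mL for HDAC1 and HDAC2, 1 h at 4 °C, then washed. Inhibitor in DMSO preincubated 15 min at RT; HDAC-Glo reagent added and luminescence read after 30-40 min. Concentrations are final. Signal corrected against a well without antibody; activity expressed as % of DMSO control.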

[13] = molecular target: Histone deacetylase 2 (Homo sapiens) (UniProt Q92769); assay: Inhibition of HDAC2 in human HeLa-S3 cell lysates assessed as remaining activity at 2.4 x 10^-5 M preincubated for 15 mins followed by HDAC-Glo substrate addition measured after 30 to 40 mins by fluorimetric method relative to control; summary of the method: as §3
[14] = molecular target: Histone deacetylase 2 (Homo sapiens) (UniProt Q92769); assay: Inhibition of HDAC2 in human HeLa-S3 cell lysates assessed as remaining activity at 1.2 x 10^-5 M preincubated for 15 mins followed by HDAC-Glo substrate addition measured after 30 to 40 mins by […] relative to control; summary of the method: as §3
[15] = molecular target: Histone deacetylase 2 (Homo sapiens) (UniProt Q92769); assay: Inhibition of HDAC2 in human HeLa-S3 cell lysates assessed as remaining activity at 6 x 10^-6 M preincubated for 15 mins followed by HDAC-Glo substrate addition measured after 30 to 40 mins by […] relative to control; summary of the method: as §3
[16] = molecular target: Histone deacetylase 2 (Homo sapiens) (UniProt Q92769); assay: Inhibition of HDAC2 in human HeLa-S3 cell lysates assessed as remaining activity at 3 x 10^-6 M preincubated for 15 mins followed by HDAC-Glo substrate addition measured after 30 to 40 mins by fluorimetric method relative to control; summary of the method: as §3
[17] = molecular target: Histone deacetylase 3 (Homo sapiens) (UniProt O15379); assay: Inhibition of HDAC3 in human HeLa-S3 cell lysates assessed as remaining activity at 4.8 x 10^-5 M preincubated for 15 mins followed by HDAC-Glo substrate addition measured after 30 to 40 mins by […] relative to control
Chain of Histone deacetylase 3 (Homo sapiens) (O15379 whole entry): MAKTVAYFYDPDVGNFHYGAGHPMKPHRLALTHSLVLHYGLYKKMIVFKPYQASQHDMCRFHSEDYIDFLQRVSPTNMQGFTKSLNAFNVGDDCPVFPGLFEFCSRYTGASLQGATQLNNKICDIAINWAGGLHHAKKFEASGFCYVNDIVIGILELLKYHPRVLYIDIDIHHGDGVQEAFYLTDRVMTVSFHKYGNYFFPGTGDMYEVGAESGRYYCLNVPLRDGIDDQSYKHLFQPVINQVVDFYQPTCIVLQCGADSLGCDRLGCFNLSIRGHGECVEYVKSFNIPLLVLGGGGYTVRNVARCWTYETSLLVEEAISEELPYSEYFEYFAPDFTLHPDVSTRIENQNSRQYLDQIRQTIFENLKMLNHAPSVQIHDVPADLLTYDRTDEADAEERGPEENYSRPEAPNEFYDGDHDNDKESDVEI
Summary of the method: (§4)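 Antibody-capture (ELISA-type) assay: HDAC antibody coated in carbonate/bicarbonate buffer pH 9.4, wells blocked with 5% milk in TBST. HeLa-S3 lysate added at 1 mg/mL for HDAC3, 1 h at 4 °C, then washed. Inhibitor in DMSO preincubated 15 min at RT in HDAC-Glo buffer. HDAC-Glo reagent added, luminescence read after 30-40 min. Concentrations are final. Background = no-antibody well; activity given as % of DMSO control.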

[18] = molecular target: Histone deacetylase 3 (Homo sapiens) (UniProt O15379); assay: Inhibition of HDAC3 in human HeLa-S3 cell lysates assessed as remaining activity at 2.4 x 10^-5 M preincubated for 15 mins followed by HDAC-Glo substrate addition measured after 30 to 40 mins by […] relative to control; summary of the method: as §4
[19] = molecular target: Histone deacetylase 3 (Homo sapiens) (UniProt O15379); assay: Inhibition of HDAC3 in human HeLa-S3 cell lysates assessed as remaining activity at 1.2 x 10^-5 M preincubated for 15 mins followed by HDAC-Glo substrate addition measured after 30 to 40 mins by […] relative to control; summary of the method: as §4
[20] = molecular target: Histone deacetylase 3 (Homo sapiens) (UniProt O15379); assay: Inhibition of HDAC3 in human HeLa-S3 cell lysates assessed as remaining activity at 6 x 10^-6 M preincubated for 15 mins followed by HDAC-Glo substrate addition measured after 30 to 40 mins by […] relative to control; summary of the method: as §4
[21] = molecular target: Histone deacetylase 3 (Homo sapiens) (UniProt O15379); assay: Inhibition of HDAC3 in human HeLa-S3 cell lysates assessed as remaining activity at 3 x 10^-6 M preincubated for 15 mins followed by HDAC-Glo substrate addition measured after 30 to 40 mins by fluorimetric method relative to control; summary of the method: as §4

SMILES: O=C(CCC(CCCC(=O)Nc1ccccc1)c1ccccc1)NO (configuration not stated)
- IC50 (Histone deacetylase): 65 µM
- Activity [1]: 15%
- Activity [2]: 32%
- Activity [3]: 88%
- Activity [4]: 104%
- Activity [5]: 48%
- Activity [6]: 29%
- Activity [7]: 19%
- Activity [8]: 34%
- Activity [9]: 53%
- Activity [10]: 63%
- Activity [11]: 74%
- Activity [12]: 22%
- Activity [13]: 33%
- Activity [14]: 53%
- Activity [15]: 68%
- Activity [16]: 72%
- Activity [17]: 30%
- Activity [18]: 53%
- Activity [19]: 64%
- Activity [20]: 74%
- Activity [21]: 88%
